# T cruzi inh: T. cruzi replication inhibition; T. cruzi beta-gal in NIH3T3, luminescence, 90 h; 300,000 compounds, 1.4% hits; inhibition, % (concentration not given with the values);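 active = mean inhibition across valid replicates above about 55%, limit read from the data; inconclusive = mean below that limit but half or more replicates reach it; inactive = mean below it, under half of replicates reach it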;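 also: signal also drops with host cell toxicity which is not excluded here; 0% = plate median of DMSO wells and 100% = zero luminescence signal; higher percent means less beta-gal luminescence so fewer parasites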
#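 Read-out: Parasite load inhibition, % | Test system: Mouse NIH/3T3 fibroblasts infected with β-gal-expressing T. cruzi Tulahuen C4 | Amount: 5,000 cells/well | Medium: DMEM, 2% fetal bovine serum | Signal: GalScreen β-gal luminescence, detergent lysis, 60 min | Timing: 3 h attach, ≥90 h co-culture | Also added: Tulahuen C4 trypomastigotes, 5000/well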
# Lipid droplet: hepatic lipid droplet formation modulation. AID 1656. inhibition, % at 6.5 µM. 240,000 compounds, 0.4% hits. AML12 mouse hepatocytes, oleate lipid droplets, BODIPY imaging;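 active = lipid droplet intensity inhibited by at least 50%, with more than 500 cells counted; inconclusive = wells with under 300 cells, treated as cytotoxic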
#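 Test system: AML12 mouse liver cells; schedule: overnight exposure; technique: high-content imaging of BODIPY-stained droplets and DAPI nuclei; read-out: % inhibition of corrected integrated BODIPY droplet signal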
# MPTP block: inhibitors of mitochondrial permeability transition pore; isolated mouse mitochondria, Ca2+ swelling absorbance, 30 min; inhibition, % at 10 µM; 360,000 compounds, 1.4% hits; AID 602449;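 active = inhibition of 50% or more, scaled per plate between neutral and stimulator controls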;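 also: 0% = DMSO wells given calcium and 100% = 1 mM EGTA wells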
# L major viab: inhibitors of Leishmania major promastigote growth. inhibition, % at 10 µM. Leishmania major promastigotes, resazurin fluorescence viability. 200,000 compounds, 9% hits; in the data active = inhibition above about 50%;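 also: promastigotes grown with compound for 44 hours at 28 °C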
# DTT redox prof: compounds producing H2O2 with reducing agent – biochemical, NIH compound library profiling, artefact control for MLSCN library redox annotation, primary screen. DTT-dependent redox cycling H2O2, phenol red/HRP absorbance; 100% = 100 µM peroxide control, 0% = buffer. activation, % at 10 µM. 200,000 compounds, 0.03% hits. AID 878;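 active = activation of at least 50% relative to the plate's high and low controls in the primary single-dose screen; inactive = activation below 50%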;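 also: compound incubated with DTT at 0.8 mM final as the reducing agent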
# * = called active by the depositor; u = inconclusive; x = no result shown. Many of the other results were omitted from the sample, so hits are more common in it than they were.
SMILES,T cruzi inh,Lipid droplet,MPTP block,L major viab,DTT redox prof
CCCCCc1ccc(OCCCC[n+]2ccc(C)cc2)c(CCCCC)c1,x,-11,40,100*,0
C=CCNC(=O)COc1ccc(S(=O)(=O)Nc2ccc(OCC)cc2)cc1,-7,-1,0,60*,1
Cc1ccc(-n2cc(CN(C)Cc3ncc[nH]3)c(-c3cccc(C)c3)n2)cc1,58*,5,48,83*,11
N#CC(c1ccccc1)C1CCN(Cc2ccccc2)CC1 (centres undefined),9,1,-1,88*,0
Cc1ccccc1-n1c(SCC(N)=O)nc2sc(-c3ccccc3)cc2c1=O,5,10,-17,21,0
C/C(=N/NC(=O)c1ccc(-c2ccccc2)cc1)c1cc(O)cc(O)c1,x,-5,0,x,x
Cc1c(Cl)ccc2c(C(=O)NCCN3CCCCC3)cc(-c3ccccn3)nc12,-7,x,30,79*,8
S=C(Nc1cccc(Cl)c1)N(CCCN1CCCC1)Cc1cccn1Cc1ccc(Cl)cc1,53,-20,5,100*,0
C=CCn1c(SCc2ccc(C#N)cc2)nnc1-c1ccc(C)cc1,2,x,0,78*,2
Cc1ccc2nc(C)cc(NCCO)c2c1,10,10,-1,33,1
CSCCC(NS(=O)(=O)c1ccc(Cl)cc1)C(=O)OCC(=O)c1ccc(F)cc1 (centres undefined),-14,19,6,-6,0
Cc1cccc(Nc2nc(-c3ccccn3)cs2)n1,59*,-14,2,100*,-1
CC(C)OCCCNC(=O)CN1C(=O)/C(=C/c2ccccc2)Sc2ccccc21,-18,-17,0,59*,-1
O=C(NCCc1ccc(Cl)cc1)C1CCN(c2ncccn2)CC1,8,1,0,-6,0
CCCCCc1ccc(OCCCC[n+]2ccccc2)c(CCCCC)c1,49,-4,9,101*,0
Nc1ccc(Nc2ccccc2)c(Cl)c1,18,x,0,4,0
COc1cc(CNCCc2ccc(F)cc2)ccc1OCc1ccc(Cl)nc1,40,9,4,100*,1
COCCN1C[C@@H](CO)O[C@@H](n2cnc3c(NCCN(C)C)ncnc32)C1,x,x,1,x,x
COc1ccc(CCC(=O)Nc2cccc(S(=O)(=O)N3CCCC3)c2)cc1OC,x,x,0,x,x
CCOc1ccc2[nH]c(=O)c(CN(CCO)C(c3nnnn3C3CCCCC3)C(C)C)cc2c1 (centres undefined),16,x,2,69*,0
Fc1ccc(C(c2ccc(F)cc2)N2CCN(C/C=C/c3ccccc3)CC2)cc1,36,-5,7,53*,2
CCN1C(=O)S/C(=C/c2cn(C)c3ccccc23)C1=O,-17,-14,0,82*,0
COC(=O)CCNC(=O)CCc1ccc(S(=O)(=O)N2CCCCCC2)cc1,x,x,-2,x,x
Oc1ccccc1/C=N/Nc1nccnc1Cl,27,-86,1,98*,0
COc1ccc(C(=O)CSc2nc3[nH]ncc3c(=O)[nH]2)cc1,-15,2,1,-7,-1
SMILES,T cruzi inh,Lipid droplet,MPTP block,L major viab,DTT redox prof
CC(C)C(=O)NC(Nc1cccc2cccnc12)C(Cl)(Cl)Cl (centres undefined),9,x,4,22,-6
CCC(=Cc1ccccc1O)c1ccncc1,x,x,2,x,x
O=C(CCC1CCCNC1)c1ccccc1 (centres undefined),-2,4,x,x,x
Cc1nc(SCC(=O)c2cc(C)n(C3CC3)c2C)c2ccccc2n1,x,x,33,x,x
CCn1c(-c2ccccc2)c(C(=O)CCl)c2ccccc21,61*,-15,2,99*,0
CC(C)(C)C(O)CN1CCCC1 (centres undefined),5,-2,0,0,0
CCOc1ccc(OCC)c(S(=O)(=O)NCCOC23CC4CC(CC(C4)C2)C3)c1,21,-4,5,78*,-1
CCCCN(CCCC)S(=O)(=O)c1ccc(OC)c2ncccc12,14,4,-3,75*,-1
Cn1c(-c2ccccc2)c(CCO)c2ccccc21,-4,4,0,35,2
COCCNC(=O)c1cc2sc3ccccc3c2s1,-7,0,2,-3,2
N/C(=N\OC(=O)N1c2ccccc2Sc2ccccc21)c1ccccc1,82*,30,5,91*,0
COc1cc(CNCCN2CCOCC2)ccc1OCc1c(Cl)cccc1Cl,49,-12,x,86*,0
O=C(Nc1ccccc1)c1ccccc1N=Cc1cccc(O)c1,14,-13,-1,11,-2
CCCN(CCC)S(=O)(=O)c1ccc(Cl)c([N+](=O)[O-])c1,-9,2,0,39,1
CN(C)CCCSc1nc(-c2ccccc2)nc2c1CCC2,71*,6,-3,26,0
CC(C(=O)N1CCOCC1)c1ccc([N+](=O)[O-])cc1 (centres undefined),-10,9,0,55*,0
FC(F)(F)COc1nc(N/N=C/c2cccnc2)nc(N2CCCCC2c2ccccn2)n1 (centres undefined),59*,10,-1,51*,-1
CCOC(=O)C1=C(C)Nc2ccccc2N=C1NC(=O)/C=C/c1ccc(OC)cc1OC,7,18,0,80*,-1
CC(C)c1nnc(NC(=O)c2c(O)c3cccc4c3n(c2=O)CCC4)s1,-1,x,2,72*,0
CCN1CCN(Cc2ccc(NC(=O)Nc3ccccc3)cc2)CC1,1,13,1,-8,-1
COc1cc(C(=O)Nc2ccc(S(=O)(=O)N3CCCCC3)cc2)ccc1OCC(=O)N1CCOCC1,x,x,-4,x,x
Cc1cc(C)n(-c2nc3ccccc3nc2N2CCN(S(=O)(=O)c3ccc(F)c(C)c3)CC2)n1,21,-45,0,20,-2
Cn1c(=O)oc2cc(S(=O)(=O)NC3CCN(Cc4ccccc4)CC3)ccc21,-5,-39,1,50*,0
Cc1ccc(NS(=O)(=O)c2cc(C(=O)Nc3cccc(N(C)S(C)(=O)=O)c3)ccc2C)c(C)c1,7,-13,6,69*,0
CCCCN(CC)CCNC(=O)c1cc2c(=O)n(C)c3ccccc3c2s1,61*,-4,0,x,x
CN(Cc1ccccc1)S(=O)(=O)c1ccc(C(=O)Nc2nnc(C3CC3)o2)cc1,37,x,-2,99*,0
